Assay results from ChEMBL document CHEMBL1144729, “N-pyridin-3-yl- and N-quinolin-3-yl-benzamides: modulators of human vanilloid receptor 1 (TRPV1)” (Bioorg Med Chem Lett, 2008).

What was measured:
[1] = biological target: T1, Transient receptor potential cation channel subfamily V member 1 (Homo sapiens, UniProt Q8NER1); assay: Activity at human TRPV1 in HEK cells assessed by measuring capsaicin-induced calcium level by FLIPR technology; assay type: cell-based, HEK293
Method in brief: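 Stably transfected hTRPV1/HEK cells plated on poly-D-lysine and used 2 days later. Loaded with Fluo-3/AM for 1 h, then given a single concentration of compound. Antagonist potency protocol taken from earlier work.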

[2] = biological target: T1, Transient receptor potential cation channel subfamily V member 1; assay: Displacement of [3H]RTX from human TRPV1 receptor expressed in HEK293 cells; assay type: cell-based
Method in brief: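 Membranes from HEK293 stably expressing human TRPV1, prepared by homogenisation and differential centrifugation. Binding buffer: 20 mM Hepes pH 7.4, 5.8 mM NaCl, 320 mM sucrose, 2 mM MgCl2, 0.75 mM CaCl2, 5 mM KCl. Incubated 60 min at 37 °C with 0.3–0.6 nM [3H]-RTX. Cooled on ice, alpha-acid glycoprotein added, pellet counted by scintillation. Nonspecific binding defined with 200 nM unlabeled RTX.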

[3] = Elimination half life in Sprague-Dawley rat; assay type: ADME, organism-based; details: in vivo
Method in brief: (§1)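 Pharmacokinetics measured in male Sprague–Dawley rats after intravenous and oral dosing.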

[4] = Metabolic stability in human liver microsomes after 15 mins; assay type: ADME, Microsome; details: read-out: Stability
Method in brief: (§2)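 Compound incubated with rat or human liver microsomes. Percent of parent remaining measured after 15 min.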

[5] = Oral bioavailability in Sprague-Dawley rat; assay type: ADME, organism-based; details: in vivo; method in brief: as §1
[6] = Metabolic stability in rat liver microsomes after 15 mins; assay type: ADME, Microsome; details: read-out: Stability; method in brief: as §2
Rattus norvegicus = assay: Reversal of CFA-induced thermal hyperalgesia in Sprague-Dawley rat at 30 mg/kg, po; assay type: functional
Method in brief: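 Thermal hyperalgesia induced by CFA injection in Sprague–Dawley rats. Radiant-heat withdrawal latency measured on a warm glass surface after about 10 min acclimation, before and 24 h after CFA. Single oral dose given, latencies reassessed at 100 min post-dose and compared with vehicle. Analysis by two-way ANOVA with Bonferroni post hoc test, p < 0.05.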

[7] = Clearance in Sprague-Dawley rat; assay type: ADME, organism-based; details: in vivo; method in brief: as §1

T1 sequence (Q8NER1 whole entry): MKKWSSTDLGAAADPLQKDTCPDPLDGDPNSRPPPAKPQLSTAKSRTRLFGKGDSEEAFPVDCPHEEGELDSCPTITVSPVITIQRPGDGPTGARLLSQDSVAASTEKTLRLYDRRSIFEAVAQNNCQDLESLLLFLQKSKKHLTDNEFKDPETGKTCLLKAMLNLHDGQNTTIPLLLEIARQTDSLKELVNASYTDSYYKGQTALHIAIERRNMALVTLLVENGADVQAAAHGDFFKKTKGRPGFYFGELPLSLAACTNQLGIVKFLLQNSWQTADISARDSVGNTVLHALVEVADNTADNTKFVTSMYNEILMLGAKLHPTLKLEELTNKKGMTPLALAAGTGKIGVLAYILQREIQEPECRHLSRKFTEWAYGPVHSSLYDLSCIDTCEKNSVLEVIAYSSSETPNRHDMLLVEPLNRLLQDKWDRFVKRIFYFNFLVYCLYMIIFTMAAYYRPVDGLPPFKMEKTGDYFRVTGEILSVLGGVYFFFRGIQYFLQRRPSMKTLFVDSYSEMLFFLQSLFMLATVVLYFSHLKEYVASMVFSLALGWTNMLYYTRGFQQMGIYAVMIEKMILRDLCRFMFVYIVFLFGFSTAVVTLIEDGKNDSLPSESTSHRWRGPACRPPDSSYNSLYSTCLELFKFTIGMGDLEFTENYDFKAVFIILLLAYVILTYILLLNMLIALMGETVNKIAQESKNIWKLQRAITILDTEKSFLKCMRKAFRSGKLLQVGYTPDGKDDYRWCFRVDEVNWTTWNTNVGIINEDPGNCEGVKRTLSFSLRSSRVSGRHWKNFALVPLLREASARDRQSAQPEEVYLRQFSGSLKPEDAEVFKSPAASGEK

Row | Compound | IC50 [1] | Ki [2] | EC50 [1] | also measured
1 | CCCCN(C)c1ccc(C(=O)Nc2cnc3ccccc3c2)cc1 | 66 nM |  |  | 
2 | CCCCCCCCN(C)c1ccc(C(=O)Nc2cnc3ccccc3c2)cc1 |  | 15 nM |  | 
3 | CCCCCCCCCCc1ccc(C(=O)Nc2cccnc2)cc1 |  | 607 nM | > 30000 nM | 
4 | CCCCc1ccc(C(=O)Nc2cnc3ccccc3c2)cc1 | 230 nM | 53 nM |  | 
5 | CCCc1ccc(C(=O)Nc2cnc3ccccc3c2)cc1 | 130 nM | 60 nM |  | 
6 | CCCCCc1ccc(CC(=O)Nc2cccnc2)cc1 |  | 7260 nM | > 5000 nM | 
7 | CCCCCc1ccc(NC(=O)c2cccnc2)cc1 |  | > 3000 nM | > 5000 nM | 
8 | CN(CC1CCCCC1)c1ccc(C(=O)Nc2cnc3ccccc3c2)cc1 | 170 nM | 16 nM |  | 
9 | CCCCCCCc1ccc(C(=O)Nc2cnc3ccccc3c2)cc1 | > 30000 nM | 3520 nM |  | 
10 | CN(c1ccc(C(=O)Nc2cnc3ccccc3c2)cc1)C1CCCCC1 |  |  |  | half-life [3]: 1.67 h; remaining at 0.25 h [4]: 25%; bioavailability [5]: 70%; remaining at 0.25 h [6]: 45%; Activity (Rattus norvegicus): > 80%; clearance [7]: 20 mL/min/kg
